The record followed here is the EternaBench riboswitch data.

This data set deals with MS2 coat protein. Put plainly: apparent Kd, MS2 coat protein; higher = weaker binding; RNA-MaP array; FMN 200 µM where present. A digest of the protocol:
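On Illumina sequencing-chip clusters, designs were transcribed by stalled E. coli RNA polymerase and titrated with SNAP-549-labelled MS2 coat protein (0.7 or 1.5 nM, doubling to 3 µM), without and then with constant ligand, in 100 mM Tris-HCl pH 7.5, 80 mM KCl, 4 mM MgCl2, BSA, DTT, yeast tRNA and Tween-20. Apparent Kd is the median of filtered per-cluster curve fits to green signal normalised to red-channel RNA signal and control-cluster median Fmax.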

[1] abbreviates: designed as: ON switch for flavin mononucleotide, no ligand.
Where [2] appears, read: ligand present: flavin mononucleotide, designed as: ON switch for flavin mononucleotide.
Where [3] appears, read: designed as: OFF switch for flavin mononucleotide, no ligand.
Where [4] appears, read: ligand present: flavin mononucleotide, designed as: OFF switch for flavin mononucleotide.

“GACAUGAGGAUCACCCAUGUCCAUGCAAGAGUAGUUGAGACCAGAAGGACCGUGCGGAGCGCAGGGUAGGAUAUGGAGCCCUCA”: the “apparent Kd” value under setting [1] was found to be 32.4 nM and the “apparent Kd” value under setting [2] was found to be 9.46 nM.

With “UGUCGGAGCAGAGGAUAUUACAUGAGGAUCACCCAUGUAUGAACCAAUAGCUGGAAACAGCAAUGUAAGAAGGCUGCUCUGACA”, the “apparent Kd” value turned out to be 11.5 nM under setting [3] and 150 nM under setting [4].

For the sequence “GCACUUUUAUUUGAACCGAUACGAACAUGAGGAUCACCCAUGUAGGAUAUGCUAAAAGUUGUGAUGCAGAAGGACAUUAAGUGC”, the “apparent Kd” value under setting [3] stood at 7.73 nM and the “apparent Kd” value under setting [4] stood at 9.21 nM.

As for “AAAUUAAGAUGAGGAUAUUGACAUGAGGAUCACCCAUGUAUUUGGGAAUGUUUACUGAAUUCUUACAAGAAGGUAUACGAACUU”, the “apparent Kd” value came to 206 nM under setting [3] and 134 nM under setting [4].

As to “AUACAUGAGGAUCACCCAUGUUACUGGGUCUAUAUAGAACGUAGAAGGAUGUAUUUAAGAAUAACAUAGGAUAUACUUUAUAGU”, the “apparent Kd” value worked out at 60.4 nM under setting [3] and 38.2 nM under setting [4]. Regarding “UGAAAUCAUGUAGGAUAUGCAUGGCGAAGCUACGCAGAAGGACAUGAGGAUCACCCAUGUUAUAGCUACUCAGUUCGGUGGCAA”, the “apparent Kd” value under setting [3] is 38.5 nM and the “apparent Kd” value under setting [4] came out at 195 nM. Take “GUUGUGUAAGGAGGAUAUGAGCUGAAACUCUUACAUGAGGAUCACCCAUGUCCGUAACUCAGGCAUCAGAAGGCCUAACGCAUU”: the “apparent Kd” value under setting [1] was 686 nM and the “apparent Kd” value under setting [2] was found to be 23 nM. Turning to “GUGUACAGAGGAUAUGCACGAGUAGUUACGAAAGUAACUGCACAUGAGGAUCACCCAUGUAGAAGGCUGUACAC”, the “apparent Kd” value came out at 17.9 nM under setting [3] and 16.7 nM under setting [4]. Consider “GCAGCGCCUGACAUGAGGAUCACCCAUGUUCCAUUGUUGAGUCAGGAUAUAGUCUAGAAACUAGACUAGAAGGGAUAUGCUGCU”, for which the “apparent Kd” value runs as follows: under setting [1], 70.2 nM; under setting [2], 50.8 nM. The matching figures for “UGUACGGACAUGAGGAUCACCCAUGUAACCAAGCAGUUGGUACAGGAUAUCGCUUAGUGACUGAGCGAGAAGGGUGGUUCUGCA”: 45.2 nM and 62.6 nM. Take “UGGAUCAUCGGAGGAUAUCAUGUAUAUACAUGAGGAUCACCCAUGUCGUACGAGAGUACGGAGAUUGAGAAGGCCGAUGAUCCU”: the “apparent Kd” value runs as follows: under setting [1], 38.8 nM; under setting [2], 14.9 nM. “GCAGACGUAGUGAGGAUAUGCUCUACCUCGGUAGAGCAGAAGGCACAUGAGGAUCACCCAUGUGAUUUCUCUGC”: the “apparent Kd” value by setting is: under setting [3], 37.2 nM; under setting [4], 421 nM. In the case of “AGCUACGUUUCGUAGCAGCUAGGUGAGGAUAUUCAAUUUUUCACAUGAGGAUCACCCAUGUAUGUGAAGAAGGCGCCUAGAAAA”, the “apparent Kd” value came to 12.3 nM under setting [1] and 4.98 nM under setting [2].

In the case of “GGACCACAUCAGGAUAUGACUAGCUUCGGCUAGUCAGAAGGGAUGACAUGAGGAUCACCCAUGUGAUCAGGUCC”, the “apparent Kd” value came to 77.5 nM under setting [3] and 127 nM under setting [4].

“GUGCGUGGCUAGGAUAUUGUGGAGUUUUGUCAGCGAGAAGGAGCCACAUGAGGAUCACCCAUGUGGUGUUGCUC”: under setting [4], the “apparent Kd” value worked out at 67.5 nM. Turning to “CCCGCCCGCCCGCACGCGGAGCGACGAGAAGGUACACAUGAGGAUCACCCAUGUCGAGUGGGAGGUAAGGAUAUUGGACGGCGG”, the “apparent Kd” value runs as follows: under setting [1], 106 nM; under setting [2], 93.3 nM. “GGUUAUUGCAAGGAUAUGCUUUUUUUUUAUAUUGCAGAAGGUGCAACAUGAGGAUCACCCAUGUUGGAGGGAUU”: the “apparent Kd” value reads like this: under setting [3], 30.9 nM; under setting [4], 59.5 nM. The matching figures for “GUCAGCUCGUGAGGAUAUACAACACUGCUUCGGCAGUGUAUUAAGGUCACAUGAGGAUCACCCAUGUAGAAGGCACGAGCUGAU”: 8.12 nM and 105 nM. For the sequence “UCGAACGGAAACAAAGUCGAUAGACAUGAGGAUCACCCAUGUAAGGAUAUGCCUACUAAAAGUAGGCAGAAGGUACGCGUUCGA”, the “apparent Kd” value reads like this: under setting [3], 18.9 nM; under setting [4], 28.1 nM. For the sequence “GACUCGAAUGUAGGAUAUGCUGAGGAAUACUCAGCAGAAGGACAUGAGGAUCACCCAUGUCAAUGAGUGAAUAAUAAACGAGUC”, the “apparent Kd” value was 29.2 nM under setting [3] and 224 nM under setting [4]. “GUUUUGGGAGGAUAUAUGUGGAUUAUUUUUAUAUGUUAUUUACAUGAGGAUCACCCAUGUAGAAGGUCUAGAGC”: the “apparent Kd” value by setting is: under setting [3], 163 nM; under setting [4], 249 nM. On to “CGGCAUCAUGUAGGAUAUGCGUGGCGAAGCUAUGCAGAAGGACAUGAGGAUCACCCAUGUCUUACCUAGCGUACUAGGUUGCCG”, for which the “apparent Kd” value came out at 6.37 nM under setting [3] and 16.1 nM under setting [4].

As to “GGAUGUCAAAGACAUCCAAUUCGAACAUGAGGAUCACCCAUGUAGGAUAUGCUACUCAAAGAGUAGCAGAAGGACAUGUGCUUU”, the “apparent Kd” value under setting [3] amounted to 36.6 nM and the “apparent Kd” value under setting [4] is 183 nM. Take “AGAUCUCAAUAAGAUCCAAUACGAACAUGAGGAUCACCCAUGUAGGAUAUGCUAGAAGUAGAGUAGCAGAAGGACAAUUACCUU”: the “apparent Kd” value runs as follows: under setting [3], 19.9 nM; under setting [4], 19.7 nM.

As to “UAAUUGUGAGGAUAUUCGUUUUUCUCGGAGACGAGAAGAACGGAGAAGGCACAUGAGGAUCACCCAUGUUCCUU”, the “apparent Kd” value runs as follows: under setting [3], 18 nM; under setting [4], 91.7 nM. Consider “GCUAGGAUGUGAGGAUAUGCUGAGGAUACUUCAGCAGAAGGCACAUGAGGAUCACCCAUGUACACUUAUCAUAAAUACCCUAGC”, for which the “apparent Kd” value under setting [3] amounted to 12.7 nM and the “apparent Kd” value under setting [4] was 16.2 nM. Regarding “GUGUUACAUGAGGAUCACCCAUGUUGUUGUAGAUAAGGAUAUAUGGUAACGAGAGAAAUAAUAGAAGGUAUUAGGC”, the “apparent Kd” value reads like this: under setting [1], 37 nM; under setting [2], 31.6 nM. On to “AUGGAUACCACAGGAUAUGCCCGGGAUACCCGGGCAGAAGGGUGGUCCAUCCUAUGUAAAUACAUGAGGAUCACCCAUGUGUCC”, for which the “apparent Kd” value reads like this: under setting [1], 351 nM; under setting [2], 257 nM. For “AUACAUGAGGAUCACCCAUGUAAUUAAUUAAUUAAUAAGAUCUAGGAUAUCAGCUCGUUUAGAGCUGAGAAGGAGAUCACAUGU”, the “apparent Kd” value under setting [1] was 23.4 nM and the “apparent Kd” value under setting [2] was 13.1 nM.

As to “GUAUGGAGUACAGGAUAUGUUAGUUUUAAGUGUAUUGGUUAUUACUUAAUUACAGAAGGGUAUUACAUGAGGAUCACCCAUGUA”, the “apparent Kd” value under setting [1] came out at 13.6 nM and the “apparent Kd” value under setting [2] was found to be 10.6 nM. For “UGAUAAUACGUCAGGAUAUGCGUCAUAGAGAAGUGGUAGAAGGGACAUGAGGAUCACCCAUGUUUUGGGUUAUA”, the “apparent Kd” value by setting is: under setting [3], 132 nM; under setting [4], 93.5 nM. In the case of “CGCUCACAUGAGGAUCACCCAUGUCCUAGGAGGUCAGGAUAUAGCUCGGAUGCGUUGAGGCUAGAAGGGACAGCUG”, the “apparent Kd” value runs as follows: under setting [1], 259 nM; under setting [2], 84.7 nM.

Regarding “AUUAAUUAAUUAAUACAUGAGGAUCACCCAUGUAAUAAGAUCUAGGAUAUCAGCUCGAUUAGAGCUGAGAAGGAGAUCACAUGU”, the “apparent Kd” value was 46.8 nM under setting [1] and 39.5 nM under setting [2]. With “AGGAGGUUAGGAUAUGCUGCUCGUCACUUGCGUGAUGAGUAGCAGAAGGAACAUGAGGAUCACCCAUGUAAAAA”, the “apparent Kd” value under setting [3] was determined as 30.2 nM and the “apparent Kd” value under setting [4] was 31.9 nM. The matching figures for “GGAUUUACUGAGGAUAUUGCAUUACCCGAUUGAUAAGAAGGCAGAACAUGAGGAUCACCCAUGUGGGUAGUCAA”: 17.4 nM and 16.4 nM.

As for “CUGUGACGGUGCGCAAGUGGACGGAGAAGGCACACAUGAGGAUCACCCAUGUGAGCCUGCUAUUGUGAGGAUAUCCGUUCGUAC”, the “apparent Kd” value by setting is: under setting [3], 5.52 nM; under setting [4], 7.02 nM. Consider “CCUGUGUGAGGAUAUCUACGCCAUGUCUUUGACAUGGCGCAAGAGAAGGCACAUGAGGAUCACCCAUGUACUUC”, for which the “apparent Kd” value was 22.6 nM under setting [3] and 135 nM under setting [4]. Turning to “AAUAAACUCACAGGAUAUAGCAUCGACGUUGCGAACUUAGCGACGUCGAUGCUAGAAGGGUGAAAACAUGAGGAUCACCCAUGU”, the “apparent Kd” value is 30.9 nM under setting [1] and 13.4 nM under setting [2]. Regarding “UCUUAAGGAGGAUAUACAUGAGGAUCACCCAUGUAUGACCGCAGGGCGUCCUUGUAUCGUAGAAGGCCUCGGUA”, the “apparent Kd” value came out at 33.3 nM under setting [3] and 43.6 nM under setting [4]. On to “UCAUGUUAGCAGGAUAUGCUAUUUAUUUUUUAUGCAGAAGGGCUUACAUGAGGAUCACCCAUGUGUUAGGUUUU”, for which the “apparent Kd” value is, setting by setting: under setting [3], 41.8 nM; under setting [4], 21.1 nM. As to “GCGUUCUUGUAGAAGGUACCUUCAACAUAUUAUAAACGCUAGACACAUGAGGAUCACCCAUGUUGUAAGGAUAUACAUGAACGC”, the “apparent Kd” value under setting [1] stood at 16.7 nM and the “apparent Kd” value under setting [2] turned out to be 13.5 nM. Consider “UGAUAGGACAGAGGAUAUACCGAUAGGAUCUACUAUCGAAUAAUCCUCACAUGAGGAUCACCCAUGUAGAAGGCUGUCCUAUCU”, for which the “apparent Kd” value under setting [3] was 19.7 nM and the “apparent Kd” value under setting [4] was determined as 144 nM. In the case of “AUGUGGUGCGUAGGAUAUCAUUGAGGGUCACCCUGAGAAGGACGUGAGGACAUGAGGAUCACCCAUGUGGAUCACCCAUGUCAU”, the “apparent Kd” value under setting [3] was 245 nM and the “apparent Kd” value under setting [4] came to 288 nM. Consider “UUUUUGUGAGGAUAUACGUAGUAGAACAAUAGUACUACUACGUAGAAGGCACAUGAGGAUCACCCAUGUUCCUC”, for which the “apparent Kd” value reads like this: under setting [3], 47.6 nM; under setting [4], 339 nM. Take “AAGAGUAGAGGAUAUAUAUGAAAAGAGUCGAAAGACUCAAAACAUGAGGAUCACCCAUGUAGAAGGCUACUCAA”: the “apparent Kd” value came to 17.8 nM under setting [3] and 21.1 nM under setting [4]. For the sequence “UGCACCAACGAGAAGGCACAGAUCCAGCUCUUGACAUGAGGAUCACCCAUGUGAGGAUAUCGUAGGUGCGAAUUGGGACAAUCU”, the “apparent Kd” value worked out at 11 nM under setting [3] and 98.2 nM under setting [4]. As for “UGUUAAUUGUAGAAGGGUGACAUGAGGAUCACCCAUGUACUAAUGCGAUUUACGGCGCAUGUUCCACAGGAUAUACAGUUGAGU”, the “apparent Kd” value runs as follows: under setting [1], 1270 nM; under setting [2], 274 nM. Take “UGCAGACGAGGAUAUGAUGUCAUAGACAUGAGGAUCACCCAUGUGAUCAAUUAAUUAAGAUCAGAAGGCGUCUGCA”: the “apparent Kd” value runs as follows: under setting [3], 315 nM; under setting [4], 218 nM.

By apparent Kd is commonly meant the concentration giving half-maximal binding under the conditions of the assay.
